# According to ChEMBL document CHEMBL4152376, “Optimization of 8-Hydroxyquinolines as Inhibitors of Catechol O-Methyltransferase” (J Med Chem, 2018):
# Assays:
# [1] = biological target: T1, Catechol O-methyltransferase (Homo sapiens, UniProt P21964); experiment: Inhibition of c-terminal hexa-His tagged human S-COMT expressed in HEK293-6E cell membrane homogenate using 7,8-dihydroxy-4-methylcoumarin as substrate after 1 hr in presence of SAM by MTase glo methyltransferase assay
# T1 sequence (P21964 whole entry): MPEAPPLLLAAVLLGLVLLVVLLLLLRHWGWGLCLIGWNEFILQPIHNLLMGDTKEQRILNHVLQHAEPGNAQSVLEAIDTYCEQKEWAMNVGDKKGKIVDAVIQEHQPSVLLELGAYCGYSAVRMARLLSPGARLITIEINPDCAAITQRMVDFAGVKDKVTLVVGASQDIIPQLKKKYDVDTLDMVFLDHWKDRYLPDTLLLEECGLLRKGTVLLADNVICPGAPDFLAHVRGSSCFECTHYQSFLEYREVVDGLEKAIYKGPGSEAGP
# Method in brief: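 His6-tagged S-COMT (human or rat), expressed in 293-6E cells and purified by Ni-NTA and size exclusion, 1 ng per well. 20 µM SAM and 10 µM 7,8-dihydroxy-4-methylcoumarin in pH 6.9 Tris/MgCl2/DTT buffer, 1.5% DMSO. 1 h at 37 °C, then MTase-Glo luminescence read against a SAH standard curve. […] 4-parameter IC50; triplicate wells, three runs.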
# Rattus norvegicus [2] = experiment: Volume of distribution at steady state in rat at 1 mg/kg, iv or 3/10 mg/kg, po; assay type: ADME, organism-based; conditions: in vivo
# Method in brief: (§1)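 Rat pharmacokinetics after a 1 mpk iv dose (n=3) and a 3 or 10 mpk oral dose (n=3).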
# [3] = biological target: T1, Catechol O-methyltransferase; experiment: Inhibition of c-terminal hexa-His tagged human MB-COMT expressed in HEK293 cell membrane homogenate using norepinephrine as substrate after 1 hr in presence of SAM by MTase glo methyltransferase assay
# Method in brief: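 Membrane homogenate of HEK293 cells expressing C-terminal His6 MB-COMT (human about 7 ng, rat about 4 ng per well, protein by Bradford […]). 20 µM SAM and 7 µM norepinephrine in 50 mM Tris, 5–10 mM MgCl2, 2.5 mM DTT, pH 6.9, final DMSO 1.5%. 1 h at 37 °C, then MTase-Glo luminescence. […] 4-parameter IC50 fit; triplicate points, three experiments.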
# [4] = Plasma concentration C57BL/6J mouse at 10 mg/kg, ip measured at 1 hr post dose; assay type: ADME, organism-based
# Method in brief: (§2)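 Male C57BL/6J mice (8 weeks), single ip injection of 10 mg/kg suspended in 0.1% Tween80/0.1% antifoam/1% methylcellulose at 10 mL/kg. Two mice per timepoint; at 1 h, plasma separated at 4 °C and brain homogenized in 4 volumes PBS pH 7.4. Total brain and plasma levels measured.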
# [5] = Clearance in rat hepatocytes assessed as per million cells; assay type: ADME, cell-based, Hepatocyte; conditions: read-out: CLH
# [6] = Drug uptake in brain of C57BL/6J mouse at 10 mg/kg, ip measured at 1 hr post dose; assay type: ADME, organism-based; conditions: for concentration at 1 h: C57BL/6J, brain, read-out: Drug uptake; for Drug uptake: in vivo, 1 h, BLD = below limit of detection; method in brief: as §2
# Rattus norvegicus [7] = experiment: Oral bioavailability in rat at 3/10 mg/kg; assay type: ADME, organism-based; conditions: in vivo; method in brief: as §1
# [8] = Half life in rat at 1 mg/kg, iv or 3/10 mg/kg, po; assay type: ADME, organism-based; conditions: in vivo; method in brief: as §1
# [9] = Fraction unbound in rat plasma by equilibrium dialysis; assay type: ADME, cell-free
# Method in brief: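 Percent free drug in mouse or rat plasma, measured by equilibrium dialysis.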
# [10] = Efflux ratio of permeability in MDCK cells; assay type: ADME, cell-based, Canis lupus familiaris; conditions: dog
# Method in brief: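 Efflux ratio taken as […] transport across P-glycoprotein-expressing MDCK cells.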
IC50 [1] [nM],Vdss (Rattus norvegicus [2]) [L/kg],IC50 [3] [nM],concentration at 1 h [4] [ng/mL],hepatocyte CLint [5] [µL/min/1e6 cells],concentration at 1 h [6] [ng/g],F (Rattus norvegicus [7]) [%],half-life [8] [h],Fu [9],Drug uptake [6],efflux ratio [10],Structure (SMILES)
501,1.2,6.31,1740,36,518,34,0.26,,,,Cc1ccc(S(=O)(=O)c2cc(F)c(O)c3ncccc23)cc1
501,1.8,6.31,173,,,24,0.18,0.5,Bld,,O=S(=O)(c1ccc(O)c2ncccc12)C1CCCC1
1580,,50.1,250,39,11,,,,,,CCS(=O)(=O)c1ccc(O)c2ncccc12
,,3.16,,255,,,,,,,O=S(=O)(c1ccc(O)c2ncccc12)N1CCC(c2ccc(F)cc2)C1 (stereo not drawn)
,,3980,,,,,,,,,Cc1ccc(C(=O)c2ccc(O)c3ncccc23)cc1
1260,,63.1,3540,46,,,,,Bld,,O=S(=O)(c1ccc(C(F)(F)F)cc1)c1ccc(O)c2ncccc12
> 10000,,> 10000,,,,,,,,,Cc1ccc(S(=O)(=O)c2cc(C(F)(F)F)c(O)c3ncccc23)cc1
3160,,20,576,103,55,,,,,,Cc1cc(S(=O)(=O)N2CCCC2)c2cccnc2c1O
2000,,7.94,68,177,10.5,,,,,,O=S(=O)(c1ccc(O)c2ncccc12)N1CCCC1
,,251,,,,,,,,,Cc1ccc(-c2ccc(O)c3ncccc23)cc1
3160,0.8,10,16200,14,1150,33,8.6,0.5,,0.4,O=S(=O)(c1cc(Cl)c(O)c2ncccc12)N1CCCC1
,,> 10000,,,,,,,,,COc1ccc(S(=O)(=O)N2CCCC2)c2cccnc12
> 10000,0.23,200,16600,4,5660,23,8.9,0.5,,0.8,O=S(=O)(c1ccc(F)cc1)c1cc(Cl)c(O)c2ncccc12
,,> 10000,,,,,,,,,O=C(c1ccc(O)c2ncccc12)N1CCCC1
6310,3.8,79.4,2540,12,1090,66,3.5,0.6,,1.1,O=S(=O)(c1ccc(C(F)(F)F)cc1)c1cc(F)c(O)c2ncccc12
> 10000,,> 10000,,,,,,,,,O=S(=O)(c1cc(C(F)(F)F)c(O)c2ncccc12)C1CCCC1
> 10000,,1260,,,,,,,,,Cc1ccc(S(=O)(=O)c2cc(Br)c(O)c3ncccc23)cc1
